Calls of active or inactive are those of the source. The rule behind the calls is not given here.
Tests used:
Candida albicans [1] = test: Upregulation of Aryl-alcohol dehydrogenase expression in Candida albicans SC5314 at 40 uM after 24 hrs by MALDI-TOF MS; type: functional, organism-based
Procedure, shortened: (§1)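 Overnight YNB-glucose SC5314 culture, PBS-washed, adjusted to OD600 0.1 and treated 24 h with 40 or 200 μM farnesol (methanol in controls). Proteomes were compared with untreated cells by 2D SDS-PAGE and MALDI-TOF MS, searched against NCBI nonredundant database. Spots were counted as changed at ≥1.5-fold in three independent experiments.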

Candida albicans [2] = test: Increase in MCA1 expression in Candida albicans SC5314 at 40 uM after 4 hrs by quantitative PCR analysis; type: functional
Procedure, shortened: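 Log-phase SC5314 cells were used, pregrown overnight at 30°C and 120 rpm in yeast nitrogen base (pH 7.0) with 50 mM glucose, washed in PBS and set to OD600 0.1. Farnesol (methanol stock) was given for 4 h, with methanol-matched untreated controls. SYBR green qPCR ran 35 cycles with 58°C annealing and a melt-curve check. MCA1 was calculated by 2^−ΔΔCT against ACT1 and RPP2B.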

Candida albicans [3] = test: Upregulation of Mitochondrial 2-enoyl thioester reductase expression in Candida albicans SC5314 at 200 uM after 24 hrs by MALDI-TOF MS; type: functional, organism-based
Procedure, shortened: (§2)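 SC5314 grown overnight at 30°C, 120 rpm, in yeast nitrogen base (pH 7.0) with 50 mM glucose. Cells were washed in PBS and adjusted to OD600 0.1, then treated 24 h with farnesol from a methanol dilution; controls received methanol. Proteomes of treated and untreated cells were compared by 2-D SDS-PAGE and MALDI-TOF MS, with ProFound searches of the NCBI nonredundant database. Spots changed at least 1.5-fold in three independent experiments were counted.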

Candida albicans [4] = test: Antiproliferative activity against Candida albicans SC5314 assessed as cell killing at 10 uM after 24 hrs by MTS assay; type: functional
Procedure, shortened: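 SC5314 grown overnight in YNB (pH 7.0) with 50 mM glucose at 30°C, 120 rpm, washed in PBS. Suspensions at 1 × 10⁷ cells/ml exposed to farnesol at final 0, 10, 40, 100, 200, 300 μM for 24 h at 30°C with shaking, with methanol vehicle controls. MTS reagent added for 4 h at 37°C, A490 read, and % killed cells calculated.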

Candida albicans [5] = test: Downregulation of GRE3 expression in Candida albicans SC5314 at 40 uM after 24 hrs by MALDI-TOF MS; type: functional, organism-based; procedure, shortened: as §1
Candida albicans [6] = test: Upregulation of Manganese superoxide dismutase expression in Candida albicans SC5314 at 200 uM after 24 hrs by MALDI-TOF MS; type: functional, organism-based; procedure, shortened: as §2
Candida albicans [7] = test: Induction of apoptosis in Candida albicans SC5314 at 40 uM after 24 hrs by TUNEL assay; type: functional
Procedure, shortened: (§3)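 After 24 h in farnesol (40, 100, 200 μM), cells were PBS-washed, fixed in 4% paraformaldehyde (pH 7.4) 1 h at 20°C, and permeabilized 2 min on ice. They were labeled with 9:1 label:enzyme TUNEL mix 1 h at 37°C in the dark and examined by fluorescence microscopy at 515–565 nm. Flow cytometry counted % positive of 30,000 gated cells, gates set by no-enzyme and DNase-treated controls.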

Candida albicans [8] = test: Induction of apoptosis in Candida albicans SC5314 at 200 uM after 24 hrs by TUNEL assay; type: functional; procedure, shortened: as §3
Candida albicans [9] = test: Upregulation of Catalase A expression in Candida albicans SC5314 at 40 uM after 24 hrs by MALDI-TOF MS; type: functional, organism-based; procedure, shortened: as §1
Candida albicans [10] = test: Upregulation of Aldose reductase expression in Candida albicans SC5314 at 200 uM after 24 hrs by MALDI-TOF MS; type: functional, organism-based; procedure, shortened: as §1
Candida albicans [11] = test: Downregulation of Dihydroxy acid dehydratase expression in Candida albicans SC5314 at 200 uM after 24 hrs by MALDI-TOF MS; type: functional, organism-based; procedure, shortened: as §1
Candida albicans [12] = test: Upregulation of Heat shock protein 90 expression in Candida albicans SC5314 at 200 uM after 24 hrs by MALDI-TOF MS; type: functional, organism-based; procedure, shortened: as §1
Candida albicans [13] = test: Induction of apoptosis in Candida albicans SC5314 assessed as mitochondrial degradation at 200 uM after 3 hrs by Fluorescence analysis; type: functional
Procedure, shortened: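 Farnesol-exposed SC5314 (40, 100, 200 μM; methanol control, H2O2 positive control) stained with a MitoPT mitochondrial permeability transition dye per kit instructions. Cells imaged by confocal microscopy: red mitochondrial aggregates in healthy cells, dispersed green signal in apoptotic cells. Percentage of cells with degradation was recorded.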

Candida albicans [14] = test: Downregulation of Glyceraldehyde-3-phosphate dehydrogenase expression in Candida albicans SC5314 at 200 uM after 24 hrs by MALDI-TOF MS; type: functional, organism-based; procedure, shortened: as §1
Candida albicans [15] = test: Induction of apoptosis in Candida albicans SC5314 assessed as activation of caspase activity at 100 uM after 3 hrs by Fluorescence analysis; type: functional
Procedure, shortened: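 SC5314 grown overnight at 30°C (120 rpm) in yeast nitrogen base pH 7.0 with 50 mM glucose, PBS-washed, set to OD600 0.1, then exposed to farnesol (40, 100, 200 μM; methanol diluent). Active caspases detected in situ with a FLICA kit per the manufacturer; green cells imaged by confocal microscopy (Cy2/Cy3). Controls: methanol vehicle and hydrogen peroxide. Done on three or more occasions.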

Candida albicans [16] = test: Upregulation of Coproporphyrinogen III oxidase expression in Candida albicans SC5314 at 40 uM after 24 hrs by MALDI-TOF MS; type: functional, organism-based; procedure, shortened: as §1
Candida albicans [17] = test: Induction of ROS accumulation in mitochondria of Candida albicans SC5314 at 200 uM after 3 hrs by Fluorescence analysis; type: functional
Procedure, shortened: (§4)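 Cells were exposed 3 h to 40, 100 or 200 μM farnesol, with methanol control and H2O2 positive control. Washed cells were stained 30 min in the dark with a mix of dichlorodihydrofluorescein diacetate, propidium iodide and calcofluor white, then washed and viewed by confocal microscopy. % green (ROS) cells of all cells was scored, with red (necrotic) cells scored separately.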

Candida albicans [18] = test: Induction of ROS accumulation in mitochondria of Candida albicans SC5314 after 3 hrs by Fluorescence analysis; type: functional, organism-based; procedure, shortened: as §4
Candida albicans [19] = test: Downregulation of Translational elongation factor 1 expression in Candida albicans SC5314 at 40 uM after 24 hrs by MALDI-TOF MS; type: functional, organism-based; procedure, shortened: as §1
Candida albicans [20] = test: Increase in MCA1 expression in Candida albicans SC5314 at 2.5 mM after 4 hrs by quantitative PCR analysis
Candida albicans [21] = test: Upregulation of Coproporphyrinogen III oxidase expression in Candida albicans SC5314 at 200 uM after 24 hrs by MALDI-TOF MS; type: functional, organism-based; procedure, shortened: as §1
Candida albicans [22] = test: Downregulation of Putative stress response protein expression in Candida albicans SC5314 at 40 uM after 24 hrs by MALDI-TOF MS; type: functional, organism-based; procedure, shortened: as §1
Candida albicans [23] = test: Downregulation of Riboflavin synthase expression in Candida albicans SC5314 at 40 uM after 24 hrs by MALDI-TOF MS; type: functional, organism-based; procedure, shortened: as §1
Candida albicans [24] = test: Downregulation of Phosphoglycerate mutase expression in Candida albicans SC5314 at 40 uM after 24 hrs by MALDI-TOF MS; type: functional, organism-based; procedure, shortened: as §1
Candida albicans [25] = test: Increase in MCA1 expression in Candida albicans SC5314 at 10 mM after 4 hrs by quantitative PCR analysis

**Q.** What does the source list for `CC(C)=CCC/C(C)=C/CC/C(C)=C/CO` [FARNESOL]?
**A.** Activity (Candida albicans [1]): Active; fold change (FC) (Candida albicans [2]): 3; Activity (Candida albicans [3]): Active; Activity (Candida albicans [4]): <10%; Activity (Candida albicans [5]): Active; Activity (Candida albicans [6]): Active; Activity (Candida albicans [7]): 2%; Activity (Candida albicans [8]): 14.5%; Activity (Candida albicans [9]): Active; Activity (Candida albicans [10]): Active; Activity (Candida albicans [11]): Active; Activity (Candida albicans [12]): Active; Activity (Candida albicans [13]): 95%; Activity (Candida albicans [14]): Active; Activity (Candida albicans [15]): 13%; Activity (Candida albicans [16]): Active; Activity (Candida albicans [17]): 65%; Activity (Candida albicans [18]): Active; Activity (Candida albicans [19]): Active; Activity (Candida albicans [20]): Active; Activity (Candida albicans [21]): Active; Activity (Candida albicans [22]): Active; Activity (Candida albicans [23]): Active; Activity (Candida albicans [24]): Active; Activity (Candida albicans [25]): Active

— ChEMBL document CHEMBL1649480, “Farnesol-induced apoptosis in Candida albicans” (2009)
